Assay results of several laboratories.
Protocols differ between the studies behind these lines.
Target: MAP kinase-interacting serine/threonine-protein kinase 1 (MKNK1, Homo sapiens, UniProt Q9BUB5)

O=C(c1ccc(Nc2ncc(Cl)c(-c3ccc(Cl)s3)n2)cc1)N1CCC(N2CCCC2)CC1  remaining binding (binding; competition with immobilised ligand; 1 µM): 45%
CCN1CCN(Cc2ccc(C(=O)Nc3ccc(C)c(Oc4ccc5c(c4)CC(=O)N5)c3)cc2C(F)(F)F)CC1  remaining binding (binding; competition with immobilised ligand; 1 µM): 100%
C[C@@H]1CN(c2cc(-c3n[nH]c4ccc(OC5(C)CC5)cc34)ncn2)C[C@H](C)O1  remaining binding (cell-free assay; competition with immobilised ligand; 0.1 µM): 67%
COc1ccnn2ncc(-c3ccnc(N(C)C)n3)c12  remaining binding (binding; 1 µM): 95%
CO[C@@H](C)c1c(Nc2ccc([C@H](N(C)C(=O)C3CCS(=O)(=O)CC3)C(F)(F)F)cc2)cnc2cc(Cl)nn12  remaining binding (cell-free assay; competition with immobilised ligand; 1 µM): 100%
CN(c1nccc(-c2cnn3ncccc23)n1)C1CC1  remaining binding (binding; 1 µM): 98%
CC(=O)N1CCC(c2ccc(C(=O)NC(=N)N)cc2C(F)(F)F)CC1  remaining binding (cell-free assay; competition with immobilised ligand; 1 µM): 100%
CN(C)c1ncc(F)c(-c2cnn3ncccc23)n1  remaining binding (binding; 1 µM): 62%
COc1cnc(Nc2cccc(S(N)(=O)=O)c2)nc1N1CCN(c2ccccc2)CC1  remaining binding (binding; competition with immobilised ligand; 1 µM): 83%
N[C@H]1CCN(c2nccc(-c3cnn4ncccc34)n2)C1  remaining binding (binding; 1 µM): 90%
CSc1cccnc1N1CCN(Cc2nc3ccccc3[nH]2)CC1  remaining binding (cell-free assay; competition with immobilised ligand; 1 µM): 98%
O=C(NCCCN1CCOCC1)c1ccc(Nc2ncc(Cl)c(-c3ccc(Cl)s3)n2)cc1  remaining binding (binding; competition with immobilised ligand; 1 µM): 84%
C[C@H]1CCN(c2nccc(-c3cnn4ncccc34)n2)C1  remaining binding (binding; 1 µM): 59%
O=C(NCCCN1CCOCC1)c1ccc(Nc2nccc(-c3cc4ccccc4s3)n2)cc1  remaining binding (binding; competition with immobilised ligand; 1 µM): 43%
CS(=O)(=O)c1cc(C2(NC(=O)c3cncc4c3cnn4-c3ccc(F)cc3)CC2)ccn1  remaining binding (cell-free assay; competition with immobilised ligand; 1 µM): 47%
C[C@@H]1CN(c2ccc3ncc(-c4ccc5[nH]nc(C6CC6)c5c4)n3n2)C[C@H](C)O1  remaining binding (binding; competition with immobilised ligand; 0.5 µM): 94%
CN(C)c1nccc(-c2cnn3ncccc23)n1  remaining binding (binding; 1 µM): 100%
FC(F)(F)Oc1cccc(-c2cnc3ccc(-c4ccncc4)nn23)c1  remaining binding (cell-free assay; competition with immobilised ligand; 5 µM): 71%
N#Cc1ccccc1CSc1nnc2c(n1)[nH]c1ccccc12  remaining binding (binding; competition with immobilised ligand; 10 µM): 98%
Cc1cc(C)c(-n2ccn3nc(-c4cccnc4)cc23)cc1NC(=O)c1cc(C#N)cc(S(F)(F)(F)(F)F)c1  remaining binding (cell-free assay; competition with immobilised ligand; 0.1 µM): 83.8%
c1cncc(-c2cccc(Nc3nccc(NC4CCCCC4)n3)c2)c1  remaining binding (binding; competition with immobilised ligand; 10 µM): 89%
CS(=O)(=O)N1CCCC(NC(=O)[C@H](CCC2CCCCC2)NC(=O)c2ccc(CNC(=O)c3cnc4ccccn34)cc2)C1 (stereo partly shown)  remaining binding (cell-free assay; competition with immobilised ligand; 0.1 µM): 100%
O=C(Nc1c[nH]nc1C(=O)NC1CCNCC1)c1cc(F)cc(F)c1  remaining binding (binding; competition with immobilised ligand; 1 µM): 100%
O=C(NCCCC1CCCCC1)c1ccc(CNC(=O)c2cnn(-c3ccccc3)c2C(F)(F)F)cc1  remaining binding (cell-free assay; competition with immobilised ligand; 0.1 µM): 98%
C=CC(=O)N1CCC(C(=O)NCC(=O)N2CCN(c3nc(-c4cnc(N)nc4C(F)F)nc(N4CCOCC4)n3)CC2)CC1  remaining binding (binding; competition with immobilised ligand; 1 µM): 83%
